According to ChEMBL document CHEMBL5653631, “A Potent and Selective ULK1 Inhibitor Suppresses Autophagy and Sensitizes Cancer Cells to Nutrient Stress” (iScience, 2018):

Assays:
[1] = target: Cyclin-dependent kinase 3 (Homo sapiens) (UniProt Q00526); experiment: Inhibition of human recombinant CDK3 at 500 nM related to control ULK1
Homo sapiens = organism: Homo sapiens; experiment: Inhibition of human recombinant CK1d at 15 nM related to control ULK1
[2] = target: Calcium/calmodulin-dependent protein kinase type 1G (Homo sapiens) (UniProt Q96NX5); experiment: Inhibition of human recombinant CaMK1g at 15 nM related to control ULK1
[3] = target: Serine/threonine-protein kinase ATR (Homo sapiens) (UniProt Q13535); experiment: Inhibition of human recombinant ATR at 40 nM related to control ULK1
Outline: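 Radiometric activity assays in a panel of 327 human recombinant kinases, each run in duplicate at one inhibitor concentration. Activity remaining is expressed as percent of vehicle control, and percent inhibition is calculated as 100% minus percent activity remaining.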

[4] = target: Protein kinase C alpha type (Homo sapiens) (UniProt P17252); experiment: Inhibition of human recombinant PKCa at 40 nM in presence of ATP by radiometric assay relative to control
[5] = target: T1, Dual specificity tyrosine-phosphorylation-regulated kinase 2 (Homo sapiens) (UniProt Q92630); experiment: Inhibition of human recombinant DYRK2 at 40 nM related to control ULK1
T1 sequence (whole entry): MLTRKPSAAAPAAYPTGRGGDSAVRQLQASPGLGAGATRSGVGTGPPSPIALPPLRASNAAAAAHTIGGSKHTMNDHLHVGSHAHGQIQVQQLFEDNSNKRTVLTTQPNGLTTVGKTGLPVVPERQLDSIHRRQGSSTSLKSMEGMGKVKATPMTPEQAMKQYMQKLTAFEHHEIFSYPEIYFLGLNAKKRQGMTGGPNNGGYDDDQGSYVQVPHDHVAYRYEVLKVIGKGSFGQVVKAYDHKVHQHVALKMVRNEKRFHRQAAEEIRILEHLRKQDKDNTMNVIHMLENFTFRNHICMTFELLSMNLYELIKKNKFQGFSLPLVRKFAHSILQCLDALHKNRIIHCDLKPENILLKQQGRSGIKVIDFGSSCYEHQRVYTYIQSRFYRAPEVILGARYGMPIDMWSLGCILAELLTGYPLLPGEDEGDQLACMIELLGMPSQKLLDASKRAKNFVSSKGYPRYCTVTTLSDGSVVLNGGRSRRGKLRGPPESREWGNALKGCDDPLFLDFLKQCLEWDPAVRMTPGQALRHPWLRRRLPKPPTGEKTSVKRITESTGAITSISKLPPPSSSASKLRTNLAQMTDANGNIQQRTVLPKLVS

[6] = target: Rho-associated protein kinase 2 (Homo sapiens) (UniProt O75116); experiment: Inhibition of human recombinant ROCK2 at 40 nM in presence of ATP by radiometric assay relative to control
[7] = target: Myosin light chain kinase, smooth muscle (Homo sapiens) (UniProt Q15746); experiment: Inhibition of human recombinant smMLCK at 40 nM related to control ULK1
[8] = target: T2, Mitogen-activated protein kinase kinase kinase 2 (Homo sapiens) (UniProt Q9Y2U5); experiment: Inhibition of human recombinant MAP3K2 at 40 nM related to control ULK1
T2 sequence (whole entry): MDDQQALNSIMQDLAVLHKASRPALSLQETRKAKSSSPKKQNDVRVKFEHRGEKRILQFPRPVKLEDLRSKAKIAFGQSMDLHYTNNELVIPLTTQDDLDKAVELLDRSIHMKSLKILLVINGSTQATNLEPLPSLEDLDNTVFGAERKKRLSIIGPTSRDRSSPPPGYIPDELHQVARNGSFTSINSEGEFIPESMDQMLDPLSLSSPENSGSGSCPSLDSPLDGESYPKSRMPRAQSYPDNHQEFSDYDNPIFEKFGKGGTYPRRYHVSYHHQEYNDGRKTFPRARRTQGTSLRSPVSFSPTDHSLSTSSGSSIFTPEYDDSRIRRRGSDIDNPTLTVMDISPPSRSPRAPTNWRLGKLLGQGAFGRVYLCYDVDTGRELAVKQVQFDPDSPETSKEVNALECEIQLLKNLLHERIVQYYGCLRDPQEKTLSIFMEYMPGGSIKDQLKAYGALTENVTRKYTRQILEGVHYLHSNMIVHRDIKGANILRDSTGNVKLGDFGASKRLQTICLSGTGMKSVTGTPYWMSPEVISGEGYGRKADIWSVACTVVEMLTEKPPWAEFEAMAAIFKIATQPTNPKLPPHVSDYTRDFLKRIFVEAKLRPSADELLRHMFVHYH

[9] = target: MAP/microtubule affinity-regulating kinase 3 (Homo sapiens) (UniProt P27448); experiment: Inhibition of human recombinant MARK3 at 40 nM in presence of ATP by radiometric assay relative to control
[10] = target: Receptor tyrosine-protein kinase erbB-4 (Homo sapiens) (UniProt Q15303); experiment: Inhibition of human recombinant ErbB4 at 40 nM in presence of ATP by radiometric assay relative to control
Sequence of Receptor tyrosine-protein kinase erbB-4 (Homo sapiens) (Q15303 whole entry): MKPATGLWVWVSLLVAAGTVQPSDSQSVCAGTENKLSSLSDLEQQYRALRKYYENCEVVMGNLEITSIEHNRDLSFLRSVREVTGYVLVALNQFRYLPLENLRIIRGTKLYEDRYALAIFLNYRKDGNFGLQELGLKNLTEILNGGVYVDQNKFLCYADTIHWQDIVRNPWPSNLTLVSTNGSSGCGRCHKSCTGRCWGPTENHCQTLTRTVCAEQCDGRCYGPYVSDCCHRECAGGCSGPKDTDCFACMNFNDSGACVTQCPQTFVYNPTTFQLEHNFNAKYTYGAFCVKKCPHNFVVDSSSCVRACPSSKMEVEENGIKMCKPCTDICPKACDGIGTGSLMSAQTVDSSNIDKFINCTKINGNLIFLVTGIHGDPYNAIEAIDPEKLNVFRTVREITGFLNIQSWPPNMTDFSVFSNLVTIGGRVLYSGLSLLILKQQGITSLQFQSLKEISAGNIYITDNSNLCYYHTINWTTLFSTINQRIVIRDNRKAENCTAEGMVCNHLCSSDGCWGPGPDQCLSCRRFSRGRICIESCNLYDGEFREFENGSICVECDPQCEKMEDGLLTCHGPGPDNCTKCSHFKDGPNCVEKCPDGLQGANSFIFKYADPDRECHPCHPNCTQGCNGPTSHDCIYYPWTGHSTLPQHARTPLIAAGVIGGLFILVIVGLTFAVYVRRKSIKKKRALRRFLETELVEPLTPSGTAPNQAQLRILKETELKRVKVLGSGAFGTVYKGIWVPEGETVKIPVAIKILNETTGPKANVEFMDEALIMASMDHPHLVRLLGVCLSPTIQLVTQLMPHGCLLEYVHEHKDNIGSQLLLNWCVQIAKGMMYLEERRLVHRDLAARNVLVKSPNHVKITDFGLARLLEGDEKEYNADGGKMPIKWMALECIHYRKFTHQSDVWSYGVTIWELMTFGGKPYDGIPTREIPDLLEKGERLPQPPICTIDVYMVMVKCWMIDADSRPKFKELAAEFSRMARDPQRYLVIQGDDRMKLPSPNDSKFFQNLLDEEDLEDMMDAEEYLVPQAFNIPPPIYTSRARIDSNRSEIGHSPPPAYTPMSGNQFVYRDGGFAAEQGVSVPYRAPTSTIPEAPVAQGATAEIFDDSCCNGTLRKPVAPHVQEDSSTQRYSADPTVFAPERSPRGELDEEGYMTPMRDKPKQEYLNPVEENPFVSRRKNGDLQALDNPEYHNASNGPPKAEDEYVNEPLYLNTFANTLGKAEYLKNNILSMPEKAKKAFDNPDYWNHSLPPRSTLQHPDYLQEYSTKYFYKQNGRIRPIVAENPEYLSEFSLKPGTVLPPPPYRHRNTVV

Sequence of Serine/threonine-protein kinase ATR (Homo sapiens) (Q13535 whole entry, looked up): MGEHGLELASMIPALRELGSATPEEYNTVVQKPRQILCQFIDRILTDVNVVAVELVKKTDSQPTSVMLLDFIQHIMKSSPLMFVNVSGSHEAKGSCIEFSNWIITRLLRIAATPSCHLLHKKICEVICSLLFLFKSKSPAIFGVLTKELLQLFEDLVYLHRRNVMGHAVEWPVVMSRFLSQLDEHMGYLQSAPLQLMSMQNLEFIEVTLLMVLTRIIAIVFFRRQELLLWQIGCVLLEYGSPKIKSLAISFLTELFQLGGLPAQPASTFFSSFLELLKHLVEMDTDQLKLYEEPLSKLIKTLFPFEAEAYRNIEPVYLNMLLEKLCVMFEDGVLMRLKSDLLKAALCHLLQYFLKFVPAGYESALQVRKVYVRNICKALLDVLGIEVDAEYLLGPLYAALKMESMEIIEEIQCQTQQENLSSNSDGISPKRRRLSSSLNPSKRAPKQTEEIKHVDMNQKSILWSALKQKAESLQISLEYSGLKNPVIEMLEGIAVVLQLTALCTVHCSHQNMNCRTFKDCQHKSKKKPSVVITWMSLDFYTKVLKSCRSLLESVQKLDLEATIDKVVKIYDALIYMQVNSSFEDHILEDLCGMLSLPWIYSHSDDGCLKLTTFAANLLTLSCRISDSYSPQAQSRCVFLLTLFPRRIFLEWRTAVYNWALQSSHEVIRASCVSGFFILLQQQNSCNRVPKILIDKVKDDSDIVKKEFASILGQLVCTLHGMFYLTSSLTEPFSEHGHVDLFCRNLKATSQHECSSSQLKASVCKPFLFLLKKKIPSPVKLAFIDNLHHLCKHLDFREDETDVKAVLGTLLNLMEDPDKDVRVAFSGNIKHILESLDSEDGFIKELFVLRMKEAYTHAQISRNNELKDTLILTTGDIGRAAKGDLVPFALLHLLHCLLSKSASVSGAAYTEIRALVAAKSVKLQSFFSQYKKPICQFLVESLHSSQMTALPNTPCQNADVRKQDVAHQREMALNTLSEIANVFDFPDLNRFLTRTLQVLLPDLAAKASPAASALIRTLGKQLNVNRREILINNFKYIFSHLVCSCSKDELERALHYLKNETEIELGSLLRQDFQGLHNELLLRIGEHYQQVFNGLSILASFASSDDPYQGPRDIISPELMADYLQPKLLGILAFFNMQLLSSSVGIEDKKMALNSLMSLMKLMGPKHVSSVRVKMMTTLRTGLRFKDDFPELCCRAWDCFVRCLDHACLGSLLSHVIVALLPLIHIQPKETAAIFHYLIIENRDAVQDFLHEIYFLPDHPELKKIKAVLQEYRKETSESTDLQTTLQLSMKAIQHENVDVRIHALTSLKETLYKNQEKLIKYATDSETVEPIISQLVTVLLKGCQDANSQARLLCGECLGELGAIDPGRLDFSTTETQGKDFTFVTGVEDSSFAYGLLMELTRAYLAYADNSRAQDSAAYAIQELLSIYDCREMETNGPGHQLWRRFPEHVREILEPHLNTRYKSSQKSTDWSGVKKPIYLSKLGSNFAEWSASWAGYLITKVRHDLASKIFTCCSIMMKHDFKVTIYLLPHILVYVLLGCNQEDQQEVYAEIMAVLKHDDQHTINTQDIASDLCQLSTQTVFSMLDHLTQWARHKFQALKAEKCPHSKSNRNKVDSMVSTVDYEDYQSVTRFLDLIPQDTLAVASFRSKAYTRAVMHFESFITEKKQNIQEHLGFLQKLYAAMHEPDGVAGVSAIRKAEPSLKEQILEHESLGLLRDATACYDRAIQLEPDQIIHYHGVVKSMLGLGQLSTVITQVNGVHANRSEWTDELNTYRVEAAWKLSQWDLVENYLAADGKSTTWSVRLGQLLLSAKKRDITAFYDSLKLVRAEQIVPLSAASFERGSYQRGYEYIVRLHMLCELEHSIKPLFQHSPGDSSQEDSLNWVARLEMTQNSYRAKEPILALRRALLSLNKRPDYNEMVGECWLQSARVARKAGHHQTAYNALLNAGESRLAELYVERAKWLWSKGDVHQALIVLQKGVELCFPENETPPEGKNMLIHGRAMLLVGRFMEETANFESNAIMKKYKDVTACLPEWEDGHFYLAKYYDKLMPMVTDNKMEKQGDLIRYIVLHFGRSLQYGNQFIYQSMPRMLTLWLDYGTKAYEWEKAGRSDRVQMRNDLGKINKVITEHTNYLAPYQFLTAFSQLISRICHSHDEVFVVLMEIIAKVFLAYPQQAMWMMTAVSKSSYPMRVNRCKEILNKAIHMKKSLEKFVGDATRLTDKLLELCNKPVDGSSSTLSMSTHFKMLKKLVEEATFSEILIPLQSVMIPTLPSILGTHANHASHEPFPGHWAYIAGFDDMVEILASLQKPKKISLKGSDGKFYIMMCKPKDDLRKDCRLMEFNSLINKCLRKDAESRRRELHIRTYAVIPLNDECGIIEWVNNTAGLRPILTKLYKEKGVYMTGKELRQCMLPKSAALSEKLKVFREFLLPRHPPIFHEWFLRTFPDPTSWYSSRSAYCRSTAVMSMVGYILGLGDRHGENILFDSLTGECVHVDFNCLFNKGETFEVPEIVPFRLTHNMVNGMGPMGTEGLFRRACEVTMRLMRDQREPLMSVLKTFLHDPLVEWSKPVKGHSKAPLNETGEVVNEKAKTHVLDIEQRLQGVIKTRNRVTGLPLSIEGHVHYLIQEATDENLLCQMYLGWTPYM
Sequence of Cyclin-dependent kinase 3 (Homo sapiens) (Q00526 whole entry, looked up): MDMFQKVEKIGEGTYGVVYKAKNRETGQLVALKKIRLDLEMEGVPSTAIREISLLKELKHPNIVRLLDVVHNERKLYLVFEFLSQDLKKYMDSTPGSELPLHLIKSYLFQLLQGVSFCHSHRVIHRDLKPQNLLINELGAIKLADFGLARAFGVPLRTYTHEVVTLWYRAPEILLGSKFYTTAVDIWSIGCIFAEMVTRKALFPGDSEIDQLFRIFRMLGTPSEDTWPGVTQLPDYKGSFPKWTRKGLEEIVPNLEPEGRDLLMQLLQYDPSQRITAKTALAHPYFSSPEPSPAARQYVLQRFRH

With `CNC(=O)c1ccccc1Oc1nc(Nc2cc(OC)c(OC)c(OC)c2)ncc1Br` as the compound, how does the fold change (FC) [1] read?
Its fold change (FC) is 0.01.

Which fold change (FC) (Homo sapiens) does the source give for `CC(C)[C@H](NC(=O)c1cc(-c2cnn3cc(-c4ccc(OCCN5CCCCC5)cc4)cnc23)cs1)C(F)(F)F` here?
Its fold change (FC) is 0.03.

And the fold change (FC) [2]?
Its fold change (FC) is 0.

With `O=C(N[C@@H](C1CC1)C(F)(F)F)c1cc(-c2cnn3cc(-c4ccc(F)cc4)cnc23)cs1` as the compound, how does the fold change (FC) [3] read?
Its fold change (FC) is 0.

What about the inhibition [4] of the same compound?
The inhibition was 0%.

And the fold change (FC) [5]?
The fold change (FC) was 0.15.

And the inhibition [6]?
Its inhibition is 2%.

And the fold change (FC) [7]?
Its fold change (FC) is 0.07.

What about the fold change (FC) [8] of the same compound?
Its fold change (FC) is 0.

What about the inhibition [9] of the same compound?
The inhibition was 15%.

What about the inhibition [10] of the same compound?
The inhibition was 0%.
